Data set [1] concerns the target mouse PD-L1 (mPD-L1) on CHO cells (Mus musculus, UniProt Q9EP73). Briefly: Flow cytometry binding to CHO cells expressing mouse PD-L1. The format is cell-based. The conditions noted are these: highest concentration tested, 1200 nM (Figure S15E). (In general: Flow cytometry measures light scatter and fluorescence of single cells or particles in a stream.)
A further data set addresses hPD-L1 (Homo sapiens, UniProt Q9NZQ7). In words: Biolayer interferometry. The format is binding. The method in brief: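 Extracellular-domain hPD-L1 was expressed in HEK293F cells, Ni-NTA purified and BirA-biotinylated. At 1 μg mL−1 it was loaded onto streptavidin biosensors to 1.4 nm, with PD-L1-free sensors as reference. Association ran 180 s and dissociation 900 s in assay buffer. Sensorgrams were normalized to no-peptide and globally fit to a 1:1 Langmuir model. Duplicates; means and fitting errors reported.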

Data set [2] in a line: Peptide solubility and aggregation. The format is physicochemical. The conditions noted are these: all conditions tested for CD spectroscopy. The method in brief: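 Lyophilized peptide was reconstituted in phosphate buffer (15 mM pH 6.5 or 50 mM pH 4.5) containing 10–20% MeOH or TFE. Samples were vortexed and sonicated 5 min. Concentration was set by absorbance at 280 nm, using 5500 M−1 cm−1 per Trp and 1490 M−1 cm−1 per Tyr. Absorbance had to stay constant over 20 min to exclude aggregation.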

In data set [3] the target is T1, human PD-L2 (hPD-L2) on CHO cells (Homo sapiens, UniProt Q9BQ51).
T1 sequence (Q9BQ51 20-273): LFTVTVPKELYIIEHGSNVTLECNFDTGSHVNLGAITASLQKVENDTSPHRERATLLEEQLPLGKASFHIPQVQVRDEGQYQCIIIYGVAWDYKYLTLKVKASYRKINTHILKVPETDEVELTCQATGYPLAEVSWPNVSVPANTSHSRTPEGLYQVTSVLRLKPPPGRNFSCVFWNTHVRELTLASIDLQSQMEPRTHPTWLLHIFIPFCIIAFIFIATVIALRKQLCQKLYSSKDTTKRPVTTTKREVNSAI
Briefly: Flow cytometry binding to CHO cells expressing human PD-L2. The conditions noted are these: highest concentration tested, 1200 nM (Figure S15E). The format is cell-based. The method in brief: (§1)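 CHO cells stably transfected with hPD-L2, or MDA-MB-468 cells, were grown in DMEM with 10% heat-inactivated FBS. They were lifted with trypsin-EDTA and resuspended in serum-free medium at 200,000 cells per well. Cells were incubated 1 h at 4°C in the dark with a dilution series of fluorescein-conjugated test peptide in cold 1:1 PBS:SF medium. After three cold-PBS washes, live single-cell fluorescence was read by flow cytometry (488 nm excitation).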

Data set [4] addresses hPD-L1 on the surface of CHO cells (Homo sapiens, UniProt Q9NZQ7). Briefly: Flow cytometry binding to CHO hPD-L1 cells. The format is cell-based. The conditions noted are these: flow cytometry (Figure S15D).
Data set [5] in a line: Far-UV CD thermal denaturation. The conditions noted are these: pH 6.5, 0-90°C. The format is physicochemical. The method in brief:
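Peptide was prepared in PB/MeOH 80:20 (15 mM PB pH 6.5 or 50 mM pH 4.5) at 17–70 μM, set by UV absorbance, in a 0.1 cm quartz cuvette. Far-UV spectra were taken at 190–270 nm, averaged over eight scans, with solvent blank subtracted. The ramp ran 0–90°C at 45°C per hour under nitrogen. Melts used molar ellipticity at 220 or 222 nm; first-derivative maxima gave transitions.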

The conditions of data set [6]: cited from earlier work.
The target in a further data set is PD-1/hPD-L1 interaction (Homo sapiens, UniProt Q9NZQ7). In words: PD-L1 T-cell reactivation assay. The format is cell-based. As to conditions: 5 μM peptide, 6 h at 37 °C, Bio-Glo luminescence, RLU relative to vehicle.
The subject of a further data set is MDA-MB-468 cells. Briefly: Flow cytometry binding to hPD-L1-negative MDA-MB-468 cells. The format is cell-based, human. As to conditions: SPAM2-fluorescein dilution series. The method in brief: as §1
Data set [7] concerns the target human PD‐L1 stably expressed on CHO cells (human, UniProt Q9NZQ7 19-290). Briefly: flow cytometry on cells.

Bridge positions count the residues as written; N and C are the ends. Square brackets hold non-standard residues; d marks the D form. Ends that are not written are not given here. I, II: the chains in the order shown. propargylglycine(fluorescein) = propargylglycine labeled with fluorescein azide by click chemistry; PEG10 = NCCOCCOCCOCCOCCOCCOCCOCCOCCOCCOCCC(=O)O

Sequence of hPD-L1 (Q9NZQ7 19-238 limits assumed): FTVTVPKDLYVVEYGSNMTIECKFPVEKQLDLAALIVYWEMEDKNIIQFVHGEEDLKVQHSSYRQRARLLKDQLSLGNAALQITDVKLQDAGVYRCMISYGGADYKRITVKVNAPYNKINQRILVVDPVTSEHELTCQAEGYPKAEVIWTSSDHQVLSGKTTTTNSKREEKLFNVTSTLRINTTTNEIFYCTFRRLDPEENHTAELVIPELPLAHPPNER
Sequence of hPD-L1 on the surface of CHO cells (Q9NZQ7 19-290): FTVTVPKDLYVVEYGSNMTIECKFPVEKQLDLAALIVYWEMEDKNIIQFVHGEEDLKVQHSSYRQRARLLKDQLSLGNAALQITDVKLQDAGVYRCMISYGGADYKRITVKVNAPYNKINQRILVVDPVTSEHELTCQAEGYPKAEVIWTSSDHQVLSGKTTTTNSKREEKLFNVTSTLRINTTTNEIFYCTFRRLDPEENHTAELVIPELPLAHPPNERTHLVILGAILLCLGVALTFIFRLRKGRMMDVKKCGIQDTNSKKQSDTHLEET
Sequence of human PD‐L1 stably expressed on CHO cells (Q9NZQ7 19-290): as above
Sequence of PD-1/hPD-L1 interaction (Q9NZQ7 19-290): as above
Sequence of mouse PD-L1 (mPD-L1) on CHO cells (Q9EP73 19-290): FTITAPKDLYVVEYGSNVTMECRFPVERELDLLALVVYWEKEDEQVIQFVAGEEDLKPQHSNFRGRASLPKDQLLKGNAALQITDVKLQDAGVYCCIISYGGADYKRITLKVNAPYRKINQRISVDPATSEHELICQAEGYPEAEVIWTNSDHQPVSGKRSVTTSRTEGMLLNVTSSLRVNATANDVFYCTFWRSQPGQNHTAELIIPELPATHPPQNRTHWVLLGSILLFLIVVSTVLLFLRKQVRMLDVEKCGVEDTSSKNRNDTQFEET

Usually koff stands for the rate constant with which the complex falls apart. Low readings indicate slow dissociation, high ones fast dissociation. By kon is commonly meant a measure of how fast the partners come together. In the case of “I: MYSSTDHILNKFLILHYALNPT[PEG10]K-NH2 / II: MYSSTDHILNKFLILHYALNPT[PEG10] (amide I:24-II:C) [SPAM4]”, the “binding to CHO-mPD-L1 cells” value in data set [1] was “no binding”. On hPD-L1, this molecule displayed a koff of 0.000219 ± 4e-06 s⁻¹ and a kon of 2.23e+06 ± 110000 M⁻¹ s⁻¹. The “solubility” value in data set [2] is given as “low solubility”. Besides, the “binding to CHO-hPD-L2 cells” value in [3] is reported as “no binding”.
Take “MALPIFSNTYLSHTDLKNYHILGSSSSGS [SPAM3 scrambled]”: in [4], the “binding of sequence-scrambled peptides to CHO-hPD-L1 cells” value was “no significant binding”.
By Kd is commonly meant the free concentration of one partner at which half of the binding sites on the other are occupied at equilibrium, for simple one-to-one binding. Low values mean higher affinity, high ones lower affinity. Take MPIFLDHILNKFWILHYA-NH2 [SPAM]: in [5], the “temperature above which irreversible aggregation occurs in thermal denaturation” value is “above 50 °C”. Besides, on hPD-L1, the koff stood at 0.049 ± 0.0009 s⁻¹ and the association rate constant (kon) worked out at 1.41e+06 ± 30000 M⁻¹ s⁻¹. At hPD-L1 (K D by BLI, BLI, mean of duplicate), this molecule registered a dissociation constant Kd of 38 ± 1 nM. Further, the “serum stability (ex vivo)” value in [6] (ref Kamalinia et al., 2020) is “acceptable serum stability”.
Consider “MSLANYNWSHPSRKDNIHWSLFGSSSSGS [SPAM2 scrambled]”, for which, in [4], the “binding of sequence-scrambled peptides to CHO-hPD-L1 cells” value was “no significant binding”.
On hPD-L1, MWSRSDHNLNKFWILHYSANPS-NH2 [SPAM2] gave a koff of 0.00264 ± 2e-05 s⁻¹ and a kon of 8.78e+06 ± 210000 M⁻¹ s⁻¹. The “signal restored in T-cell reactivation assay” value on PD-1/hPD-L1 interaction is listed as “more than 50%”.
At hPD-L1, MYSSTDHILNKFLILHYALNPT-NH2 [SPAM3] yielded a koff of 0.00146 ± 1e-05 s⁻¹ and an on-rate (kon) of 5.78e+06 ± 80000 M⁻¹ s⁻¹.
For “SGQYASYHCWCWRDPGRSGGSK [TPP-1, reference compound]”, in data set [6] (ref Hu et al., 2019), the “serum stability” value is recorded as “poor serum stability”.
In the case of “SPAM2‐fluorescein: SPAM2 with C-terminal propargylglycine labeled with fluorescein azide by click chemistry (MWSRSDHNLNKFWILHYSANPS-{propargylglycine(fluorescein)}; also: fluorescein azide attached by click chemistry)”, in the data set with MDA-MB-468 cells, the “labeling of hPD-L1-negative cells” value is listed as “no concentration‐dependent labeling”.

B1: fluorescein‐labeled SPAM3 (peptide)
peptide: MYSSTDHILNKFLILHYALNPT
modifications: also: fluorescein (position not given here)
In the case of B1, binding in data set [7] was put at a Kd of 5.15 nM. In other words, the single-digit nanomolar range.

B2: SPAM2‐fluorescein (peptide)
peptide: MWSRSDHNLNKFWILHYSANPS
modifications: also: fluorescein (position not given here)
For the molecule B2, the Kd in data set [7] stood at 15.3 nM.

Source of the values: paper PMC12376068 (Protein Science : A Publication of the Protein Society, 2025).
